Data on 9 compounds can be found in ChEMBL document CHEMBL1126834, “Chemistry, binding affinities, and behavioral properties of a new class of "antineophobic" mitochondrial DBI receptor complex (mDRC) ligands” (J Med Chem, 1993).

The target of one experiment is Translocator protein (Rattus norvegicus, UniProt P16257). The experiment in a line: Binding affinity against mitochondrial DBI complex (peripheral benzodiazepine receptor) using primary cultures of glial cells. The procedure, abridged:
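Glia from cerebella of 8-day-old Sprague–Dawley rat pups, trypsin-dissociated and grown 14 days (~95% astroglia). Cells lysed in 50 mM Hepes pH 7.4, 4 μg protein per tube. Incubated with [3H]4'-chlorodiazepam and competitor for 90 min at 4 °C, then filtered. Nonspecific binding defined with 10 μM 4'-chlorodiazepam. Triplicate competition curves; IC50 by nonlinear regression, converted to Ki (Bylund–Yamamura).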

Experiment [1] has as its target Adrenergic receptor alpha. The experiment is described as follows: Displacement of [3H]clonidine from alpha-adrenergic receptor in rat brain. It is filed as tissue-based. For orientation: Loss of bound radioactivity is the signal in a displacement assay; it reports binding, not function.
A further experiment has as its target Glutamate NMDA receptor. The experiment in a line: Inhibitory activity by measuring its ability to displace [3H]-MK-801 from glutamate(NMDA) receptor in rat brain. It is filed as tissue-based.
Experiment [2] addresses GABA-A receptor; anion channel. The experiment is described as follows: Inhibitory activity at GABA A receptor, measured by the ability to displace [3H]zolpidem from GABA A receptor in rat brain. It is filed as tissue-based.
Experiment [3] concerns the target Serotonin 2 (5-HT2) receptor (Rattus norvegicus). The experiment is described as follows: Inhibitory activity by measuring its ability to displace [3H]ketanserin from serotonin receptor in rat brain.
Experiment [4] addresses GABA-A receptor; anion channel. The experiment in a line: Inhibitory activity at GABA A receptor, measured by the ability to displace [3H]flumazenil from GABA A receptor in rat brain. The class given is tissue-based.
Experiment [5] in a line: Inhibitory activity by measuring its ability to displace [3H]spiperone from dopamine or serotonin 5-HT-1 receptors in rat brain. The class given is tissue-based.
Experiment [6] has as its target Sigma receptor (Rattus norvegicus). The experiment in a line: Tested for inhibitory activity by measuring its ability to displace [3H]3-PPP from sigma receptor in rat brain.
The target of experiment [7] is T1, Gastrin/cholecystokinin type B receptor (Rattus norvegicus, UniProt P30553).
T1 sequence (P30553 whole entry): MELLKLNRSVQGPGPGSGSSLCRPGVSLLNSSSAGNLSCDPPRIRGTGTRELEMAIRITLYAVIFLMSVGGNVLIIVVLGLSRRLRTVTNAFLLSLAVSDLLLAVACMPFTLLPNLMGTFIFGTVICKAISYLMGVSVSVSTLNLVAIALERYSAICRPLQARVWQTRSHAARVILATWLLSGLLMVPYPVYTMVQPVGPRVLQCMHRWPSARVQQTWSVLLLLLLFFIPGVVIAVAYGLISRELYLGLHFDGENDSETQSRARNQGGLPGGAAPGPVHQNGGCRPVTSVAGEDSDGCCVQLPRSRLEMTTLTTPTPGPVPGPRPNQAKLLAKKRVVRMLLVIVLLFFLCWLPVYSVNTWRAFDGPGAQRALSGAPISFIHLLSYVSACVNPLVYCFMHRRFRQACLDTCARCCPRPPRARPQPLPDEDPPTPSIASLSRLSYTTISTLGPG
The experiment in a line: Inhibitory activity by measuring its ability to displace [3H]L-365260 from cholecystokinin receptor in rat brain. It is filed as tissue-based.

Experiment [8] deals with Adrenergic receptor alpha. The experiment in a line: Inhibitory activity by measuring its ability to displace [3H]WB-4101 from alpha-adrenergic receptor in rat brain. It is filed as tissue-based.
For experiment [9], the target named is GABA-A receptor; anion channel. The experiment in a line: Inhibitory activity at GABA A receptor, measured by the ability to displace [3H]GABA from GABA A receptor in rat brain. It is filed as tissue-based.
In the next experiment the target is Cannabinoid receptor 1 (Rattus norvegicus, UniProt P20272). The experiment in a line: Inhibitory activity, measured by displacement [3H]CP-55940 from cannabinoid receptor (CB1) in rat brain. The class given is tissue-based.
Sequence of Cannabinoid receptor 1 (P20272 whole entry): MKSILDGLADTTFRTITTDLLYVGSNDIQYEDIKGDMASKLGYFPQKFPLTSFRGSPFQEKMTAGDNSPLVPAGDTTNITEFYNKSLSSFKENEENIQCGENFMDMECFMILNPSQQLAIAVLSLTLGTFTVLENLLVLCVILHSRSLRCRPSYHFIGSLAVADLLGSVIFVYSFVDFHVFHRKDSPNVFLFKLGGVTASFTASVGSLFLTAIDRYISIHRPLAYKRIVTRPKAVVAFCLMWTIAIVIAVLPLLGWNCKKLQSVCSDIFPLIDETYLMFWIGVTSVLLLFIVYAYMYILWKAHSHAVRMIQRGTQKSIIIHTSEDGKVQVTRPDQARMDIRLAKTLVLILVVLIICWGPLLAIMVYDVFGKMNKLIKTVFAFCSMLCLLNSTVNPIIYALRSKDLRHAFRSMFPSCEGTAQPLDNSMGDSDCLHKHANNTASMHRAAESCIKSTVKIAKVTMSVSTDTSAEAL
Experiment [10] can be described thus: Tested for inhibitory activity by measuring its ability to displace [3H]AMPA from glutamate (non-NMDA) receptor in rat brain. The class given is tissue-based.
Experiment [11] is described as follows: Inhibitory activity at GABA B receptor, measured by the ability to displace [3H]baclofen from GABA B receptor in rat brain. The class given is tissue-based.
Experiment [12] in a line: Inhibitory activity by measuring its ability to displace [3H]glycine from glycine receptor in rat brain. It is filed as tissue-based.
In experiment [13] the target is GABA-A receptor; anion channel. The experiment is described as follows: Inhibitory activity at GABA A receptor, measured by the ability to displace [35S]TBPS from GABA A receptor in rat brain. The class given is tissue-based.
A further experiment has as its target Adrenergic receptor beta (Rattus norvegicus, UniProt P18090+P10608+P26255). The experiment in a line: Inhibitory activity by measuring its ability to displace [125I]pindolol from beta-adrenergic receptor in rat brain. The class given is tissue-based.
The next experiment deals with Opioid receptor (Rattus norvegicus, UniProt P33533+P34975+P33535). The experiment is described as follows: Inhibition of [3H]naxolone binding to opiate receptors in rat brain. The class given is tissue-based.
For experiment [14], the system named is Rattus norvegicus. The experiment in a line: Tested for antineophobic activity using the elevated plus maze test administered at 78 umol/kg perorally in rats. The class given is functional.
Experiment [15] addresses Adrenergic receptor alpha. The experiment is described as follows: Inhibitory activity by measuring its ability to displace [3H]clonidine from alpha-adrenergic receptor in rat brain. It is filed as tissue-based.
In experiment [16] the test system is Rattus norvegicus. The experiment in a line: Tested for antineophobic activity using the elevated plus maze test administered at 59 umol/kg perorally in rats. The class given is functional.
Experiment [17] has as its system Rattus norvegicus. The experiment is described as follows: Tested for antineophobic activity using the elevated plus maze test administered at 40 umol/kg perorally in rats. It is filed as functional.
Experiment [18] relates to Rattus norvegicus. The experiment is described as follows: Tested for antineophobic activity using the elevated plus maze test administered at 58 umol/kg perorally in rats. It is filed as functional.
Experiment [19] has as its system Rattus norvegicus. The experiment is described as follows: Tested for antineophobic activity using the elevated plus maze test administered at 53 umol/kg perorally in rats. It is filed as functional.
The test system of experiment [20] is Rattus norvegicus. The experiment is described as follows: Tested for antineophobic activity using the elevated plus maze test administered at 71 umol/kg perorally in rats. It is filed as functional.

In general, Ki refers to a measure of affinity in units of concentration, obtained from inhibition or displacement. What is called IC50 is the concentration needed to halve the response being measured. A higher IC50 goes with weaker potency in that assay.

Sequence of Translocator protein (P16257 whole entry, looked up): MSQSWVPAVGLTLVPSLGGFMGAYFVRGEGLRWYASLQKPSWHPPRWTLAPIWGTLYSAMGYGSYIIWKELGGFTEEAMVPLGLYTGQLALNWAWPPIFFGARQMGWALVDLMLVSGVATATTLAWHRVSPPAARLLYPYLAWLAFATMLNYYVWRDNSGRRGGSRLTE

Take `CCCN(CCC)C(=O)Cc1c2n(c3ccccc13)Cc1ccccc1-2`: the Ki on Translocator protein was found to be 20 nM. For the same compound, the half-maximal inhibitory concentration (IC50) (in [1]; at Glutamate NMDA receptor; in experiment [2]; in [3]; in experiment [4]; in experiment [5]) was > 1000 nM each time. For the same compound, the IC50 (in experiment [6]; in experiment [7]; in experiment [8]; in experiment [9]; at Cannabinoid receptor 1; in [10]) was > 1000 nM in each case. For the same compound, the concentration for half-maximal inhibition (IC50) (in [11]; in [12]; in [13]; at Adrenergic receptor beta; at Opioid receptor) was > 1000 nM in each case.
The compound `O=C(Cc1c(-c2ccccc2)[nH]c2ccccc12)N1CCCCC1` displayed an inhibition constant (Ki) on Translocator protein of 350 nM. Further, the No. of entries in the experiment on Rattus norvegicus [14] amounted to 2.3. Moreover, the Time in the experiment with Rattus norvegicus [14] worked out at 5.7%. The IC50 (on Glutamate NMDA receptor; in experiment [2]; in [4]; in experiment [5]; in experiment [7]; in experiment [8]) was > 1000 nM in each case. For the same compound, the IC50 (in experiment [9]; on Cannabinoid receptor 1; in experiment [15]; in experiment [10]; in experiment [11]; in [12]) was > 1000 nM in each case. In addition, the 50% inhibitory concentration (IC50) (in experiment [13]; at Adrenergic receptor beta) was > 1000 nM throughout.
Compound `CCCCCCN(CCCCCC)C(=O)Cc1c(-c2ccccc2)[nH]c2ccccc12` gave a Ki on Translocator protein of 9.7 nM. The IC50 (on Glutamate NMDA receptor; in experiment [2]; in [3]; in experiment [4]; in experiment [5]; in experiment [6]) was > 1000 nM each time. Also, the IC50 (in [7]; in experiment [8]; in [9]; on Cannabinoid receptor 1; in experiment [15]; in [10]) was > 1000 nM in each case. Besides, the IC50 (in [11]; in experiment [12]; in experiment [13]; on Adrenergic receptor beta; on Opioid receptor) was > 1000 nM throughout. Also, the No. of entries with Rattus norvegicus [16] amounted to 1.6. For the same compound, the Time in the experiment with Rattus norvegicus [16] was found to be 6.2%.
As for `CCCCN(CCCC)C(=O)Cc1c(-c2ccc(F)cc2)[nH]c2ccccc12`, the Ki on Translocator protein was 45 nM. Moreover, the IC50 (at Glutamate NMDA receptor; in experiment [2]; in experiment [3]; in [4]; in experiment [5]; in [6]) was > 1000 nM throughout. Also, the IC50 (in [7]; in experiment [8]; in [9]; on Cannabinoid receptor 1; in experiment [15]; in experiment [10]) was > 1000 nM throughout. The IC50 (in experiment [11]; in experiment [12]; in experiment [13]; on Adrenergic receptor beta; at Opioid receptor) was > 1000 nM each time. In addition, the No. of entries in the experiment with Rattus norvegicus [17] is 3.6. Also, in the experiment with Rattus norvegicus [17], the Time came out at 8%.
As for `CCCCCCN(CCCCCC)C(=O)Cc1c2n(c3ccccc13)Cc1ccccc1-2`, on Translocator protein, affinity was put at a Ki of 7.7 nM. In addition, the IC50 (in experiment [1]; at Glutamate NMDA receptor; in experiment [2]; in experiment [4]; in experiment [5]; in experiment [7]) was > 1000 nM in each case. Moreover, the IC50 (in experiment [8]; in experiment [9]; on Cannabinoid receptor 1; in experiment [10]; in [11]; in [12]) was > 1000 nM throughout. The concentration for half-maximal inhibition (IC50) (in experiment [13]; on Adrenergic receptor beta) was > 1000 nM each time. Further, the No. of entries with Rattus norvegicus [18] was 2. In the experiment on Rattus norvegicus [18], the Time was 6.4%.
Consider `CCCCCCN(CCCCCC)CCc1c(-c2ccc(F)cc2)[nH]c2ccccc12`, for which the inhibitory constant (Ki) on Translocator protein came out at 200 nM. The half-maximal inhibitory concentration (IC50) (in [1]; at Glutamate NMDA receptor; in [2]; in experiment [4]; in experiment [5]; in experiment [7]) was > 1000 nM throughout. The IC50 (in [8]; in experiment [9]; at Cannabinoid receptor 1; in experiment [10]; in [11]; in experiment [12]) was > 1000 nM throughout. Further, the concentration for half-maximal inhibition (IC50) (in experiment [13]; on Adrenergic receptor beta) was > 1000 nM in each case. Further, the No. of entries in the experiment on Rattus norvegicus [16] is reported as 2. Also, the Time in the experiment on Rattus norvegicus [16] came out at 4.1%.
Turning to `CCCCCCN(CCCCCC)C(=O)Cc1c(-c2ccc(F)cc2)[nH]c2ccc(Cl)cc12`, affinity on Translocator protein was put at a Ki of 2.3 nM. For the same compound, the 50% inhibitory concentration (IC50) (in experiment [1]; on Glutamate NMDA receptor; in experiment [2]; in [3]; in experiment [4]; in experiment [5]) was > 1000 nM throughout. Further, the IC50 (in experiment [6]; in [7]; in [8]; in experiment [9]; at Cannabinoid receptor 1; in experiment [10]) was > 1000 nM each time. The half-inhibitory concentration (IC50) (in experiment [11]; in [12]; in experiment [13]; on Adrenergic receptor beta; at Opioid receptor) was > 1000 nM each time. The No. of entries with Rattus norvegicus [19] was 0.4. The Time in the experiment on Rattus norvegicus [19] worked out at 0.4%.
As for `CCCCCCNC(=O)Cc1c(-c2ccc(F)cc2)[nH]c2ccccc12`, at Translocator protein, the Ki came out at 323 nM. The half-inhibitory concentration (IC50) (at Glutamate NMDA receptor; in [2]; in [3]; in [4]; in experiment [5]; in [6]) was > 1000 nM throughout. For the same compound, the IC50 (in experiment [7]; in [8]; in experiment [9]; at Cannabinoid receptor 1; in experiment [15]; in [10]) was > 1000 nM in each case. For the same compound, the half-inhibitory concentration (IC50) (in experiment [11]; in [12]; in experiment [13]; on Adrenergic receptor beta; on Opioid receptor) was > 1000 nM in each case. Besides, the No. of entries in the experiment on Rattus norvegicus [20] is 0.6. Also, the Time in the experiment with Rattus norvegicus [20] is recorded as 1.6%.
At Translocator protein, `CCCN(CCC)C(=O)Cc1cn(Cc2ccc(Br)cc2)c2ccccc12` had an inhibition constant (Ki) of 200 nM. In addition, the IC50 (on Glutamate NMDA receptor; in experiment [2]; in [4]; in [5]; in experiment [7]; in experiment [8]) was > 1000 nM in each case. The IC50 (in experiment [9]; at Cannabinoid receptor 1; in experiment [15]; in experiment [10]; in [11]; in experiment [12]) was > 1000 nM in each case. Moreover, the IC50 (in experiment [13]; at Adrenergic receptor beta) was > 1000 nM in each case. Further, in the experiment on Rattus norvegicus [18], the No. of entries was determined as 0.6. Further, in the experiment with Rattus norvegicus [18], the Time worked out at 1%.
